Experimental data as given in ChEMBL document CHEMBL4513216, “Probing the Open Global Health Chemical Diversity Library for Multistage-Active Starting Points for Next-Generation Antimalarials” (ACS Infect Dis, 2020).

Experiment: Toxicity liver stage against HepG2, at 10uM
Type: cell-based
Design: test concentration 10 uM, cell line HepG2-A16-CD81EGFP
Settings: human, HepG2-A16-CD81EGFP cells; read-out: INHIBITION
How it was run: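 Uninfected HepG2-A16-CD81EGFP cells, 3 × 10^3 per well, 1536-well, plated on prespotted compound at 10 μM final, parasite-free screening media added to match infected plates; puromycin 10 μM positive, DMSO 0.5% negative; run in parallel with 48 h PbLuc assay at 37 °C, 5% CO2; viability by CellTiter-Glo luminescence, normalized to controls.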

Structure (SMILES)	cytotoxicity at 10 µM [%]
CC(C)N1C[C@@H]2OCC(=O)N(Cc3ccccc3)[C@@H]2C1	10.5
CCCSc1ncccc1C(=O)NCc1ccc(N(C)C)cc1	8.07
COc1ccc(CC(C)(O)CNC(=O)c2cccs2)cc1 (stereo not given)	-4.69
O=C(NCC(F)(F)F)c1ccc(-n2cncn2)nn1	-1.66
CCc1ccc2c(C3CN(C(C)=O)C3)ncn2c1	2.16
Cc1cc(C(=O)N2CCC3(CC2)C(=O)NCCN3CC(C)C)c(C)o1	9.61
CCn1ncc2c1C(COC)CN(Cc1ccc(C)o1)C2 (stereo not given)	5.41
CN1Cc2c(C(=O)NCC3CCCO3)ncn2-c2ccccc2S1(=O)=O (stereo not given)	-141
O=C(c1cccnc1)N1CCN(CC2CC2)c2ncccc2C1	2
O=C1CC(c2cccc(O)c2)c2c(c(C(=O)O)cn2-c2ccccc2)N1 (stereo not given)	1
Cc1cc(C(=O)N2CC[C@H](OCC3CC3)[C@@H]2Cc2cccnc2)no1	-6.44
COc1ccc(OC)c(C(C)NS(=O)(=O)c2cn(C)nc2C)c1 (stereo not given)	8.35
CN1CCN(C(=O)c2cc(-c3ccco3)cs2)CC1	1.63
CC(C)(C)C(=O)N1CCC(c2noc(C3CCC(=O)N3)n2)CC1 (stereo not given)	-3.06
O=C(CC1CCCC1)N1CCC(c2nnc(-c3ccccn3)o2)CC1	-3.32
Cc1nc(Nc2nccs2)cc(C2CN(C(C)C)C2)n1	-5.42
Cc1ccc2[nH]c(C3CCN(C)CC3)nc2c1	6.79
O=C(NCCO)C1(Cc2ccccc2-c2ccncc2)CCOCC1	2.27
CCc1nnc(Nc2cccc(C3CCN(C(=O)CNC)CC3)n2)s1	-31.2
Cc1nc(Nc2cnccn2)cc(C2CCN(c3ncccn3)C2)n1 (stereo not given)	-19.5
CNc1cc(C2CCCN2Cc2ccc(OCC(=O)O)cc2)ccn1 (stereo not given)	-21.9
CC(=O)N1CCN(CC(N)=O)CC(COc2ccccc2)C1 (stereo not given)	-28.7
COCC(=O)N1CCN(Cc2cc(-c3ccncc3)nn2C)CC1	-4.17
CC(=O)N(C)CC(=O)Nc1cc(C(F)(F)F)c[nH]c1=O	4.57
CN(Cc1ccc(Br)c2cccnc12)S(C)(=O)=O	2.92
COc1c(C)cnc(CN2CCn3c(nnc3C3CC3)C2)c1C	-4.94
Cc1cc(C)cc(NCCC(=O)NC2CCN(C(=O)C3CC3)CC2)c1	2.4
CC(NC(=O)Nc1cccnc1N1CCCC1)c1ccccn1 (stereo not given)	8.05

Structure (SMILES)	cytotoxicity at 10 µM [%]
O=C(Nc1cc[nH]n1)c1ccc(COCC(F)(F)F)cc1	-7.46
CCc1nc2n(n1)CC(NCCc1cccs1)CC2 (stereo not given)	-13
CN(Cc1cnn(C)c1)C(=O)Cc1ccc2c(c1)OCCO2	2.45
O=C(NCc1ccccn1)N1CC=C(c2ccccc2)CC1	14.9
Cc1nn(C)cc1C(=O)NCc1cc(N(C)C)nc2ccccc12	2.29
Cc1noc(CN2CCN(CCS(C)(=O)=O)CC2)n1	-10.1
O=C(Nc1ccc(N2CCOCC2)nc1)N1CCc2sccc2C1	-2.26
CSC(C)(C)CNC(=O)NCc1cccc(-n2cncn2)c1	-14.4
O=C(CCNC(=O)c1sccc1-c1ccccc1)NC1CCS(=O)(=O)C1 (stereo not given)	1.9
CCN(CC(=O)NC)S(=O)(=O)N1CCCCC1	1.29
Cc1ccc(CNC2CCc3nc(C(C)C)nn3C2)o1 (stereo not given)	-1.85
Cc1cnn(CC2CCCCN2C(=O)c2ccc3c(c2)nnn3C)c1 (stereo not given)	-6.36
COc1ccc(C)cc1CCNS(C)(=O)=O	2.39
Cc1ccc(-n2ccnc2)c(C(=O)NCCOCC(F)(F)F)c1	-136
Cc1oc(-c2ccc(Cl)cc2)nc1C(=O)NC1=NCCS1	4.65
CC(C)n1cc(S(=O)(=O)NCCc2nnc3ccccn23)cn1	7.07
Cn1cnnc1CNC(=O)C1CCCN(Cc2cccc(F)c2)C1 (stereo not given)	5.49
O=C(CNC1CCc2ncnn2C1)N(C1=CCCCC1)C1CC1 (stereo not given)	-8.07
CC(c1nnc(-c2cccs2)o1)N1CCc2cncnc2C1 (stereo not given)	6.37
CC(C)(C)CCN1CCN(c2snc(Cl)c2C#N)CC1	38.1
CS(=O)(=O)c1cccc(S(=O)(=O)NC(=O)CC2CCCCC2)c1	-3.17
COCCNC(=O)N1CCCCC1CNC(=O)Nc1ccccc1 (stereo not given)	-0.244
CCCN(CCc1ccccn1)C(=O)Cn1cnnn1	2.52
CC(O)C1CCN(C(=O)CCOc2ccccc2F)CC1 (stereo not given)	-5.63
Cc1ccc(CCC(=O)N2CCOCC2)cc1Cl	12.3
Cc1ccc(F)c(NCc2ccc(C(=O)N(C)C)[nH]2)c1	4.96
CC(CNC(=O)N1CCSCC1)Cc1cccs1 (stereo not given)	-8.63
